Data set [1] deals with T1, Prostaglandin E2 receptor EP2 subtype (Rattus norvegicus, UniProt Q62928). Put plainly: Inhibition of rat EP2 receptor expressed in HEK293 cells. Type of data set: cell-based. A digest of the protocol: (§1)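 Rat EP₂ or rat EP₄ receptor stably transfected into HEK-293 cells. Membranes were prepared from these cells for the receptor binding assay.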
In data set [2] the target is T1, Prostaglandin E2 receptor EP2 subtype. Put plainly: Agonist activity against rat EP2 receptor expressed in HEK293 cells assessed as stimulation of cAMP release. In kind it is functional, cell-based.
In data set [3] the target is T2, Prostaglandin E2 receptor EP4 subtype (Rattus norvegicus, UniProt P43114). Put plainly: Inhibition of rat EP4 receptor expressed in HEK293 cells. Type of data set: cell-based. The method in brief:
as §1

Data set [4] in a line: Clearance in Sprague-Dawley rat at 1 mg/kg, iv. In kind it is ADME, organism-based. The arrangement: dose 1 mg/kg, route intravenous. To be noted: in vivo. A digest of the protocol:
(§2)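 Male Sprague–Dawley rats were given a single i.v. dose of 1 mg/kg. Half-life, clearance and steady-state volume of distribution were derived from the plasma pharmacokinetic profile.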

Data set [5] concerns Rattus norvegicus. Put plainly: Induction of bone formation in rat assessed as total bone area at 0.3 mg/kg by peripheral quantitative computerized tomography.
Data set [6] has as its system Rattus norvegicus. Put plainly: Induction of bone formation in rat assessed as bone mineral content at 1 mg/kg by peripheral quantitative computerized tomography.
Data set [7] is described as follows: Volume of distribution at steady state in Sprague-Dawley rat at 1 mg/kg, iv. The following applies: in vivo, read-out: Vdss. The arrangement: dose 1 mg/kg, route intravenous. Type of data set: ADME, organism-based. A digest of the protocol: as §2
Data set [8] has as its system Rattus norvegicus. Put plainly: Induction of bone formation in rat assessed as bone mineral density at 1 mg/kg by peripheral quantitative computerized tomography.
The subject of data set [9] is Rattus norvegicus. Put plainly: Induction of bone formation in rat assessed as bone mineral density at 3 mg/kg by peripheral quantitative computerized tomography.
Data set [10] concerns Rattus norvegicus. Put plainly: Induction of bone formation in rat assessed as total bone area at 1 mg/kg by peripheral quantitative computerized tomography.
The subject of data set [11] is Rattus norvegicus. Put plainly: Induction of bone formation in rat assessed as bone mineral content at 3 mg/kg by peripheral quantitative computerized tomography.
The test system of data set [12] is Rattus norvegicus. Put plainly: Induction of bone formation in rat assessed as bone mineral density at 0.3 mg/kg by peripheral quantitative computerized tomography.
Data set [13] has as its system Rattus norvegicus. Put plainly: Induction of bone formation in rat assessed as total bone area at 3 mg/kg by peripheral quantitative computerized tomography.
For data set [14], the system named is Rattus norvegicus. Put plainly: Induction of bone formation in rat assessed as bone mineral content at 0.3 mg/kg by peripheral quantitative computerized tomography.
Data set [15] can be described thus: Half life in Sprague-Dawley rat at 1 mg/kg, iv. Type of data set: ADME, organism-based. More on the design: dose 1 mg/kg, route intravenous. The following applies: in vivo. The method in brief:
as §2

For data set [16], the target named is T2, Prostaglandin E2 receptor EP4 subtype. Put plainly: Agonist activity against rat EP4 receptor expressed in HEK293 cells assessed as stimulation of cAMP release. In kind it is functional, cell-based.

pEC50, pIC50: −log10 of the molar value.

T2 sequence (P43114 whole entry): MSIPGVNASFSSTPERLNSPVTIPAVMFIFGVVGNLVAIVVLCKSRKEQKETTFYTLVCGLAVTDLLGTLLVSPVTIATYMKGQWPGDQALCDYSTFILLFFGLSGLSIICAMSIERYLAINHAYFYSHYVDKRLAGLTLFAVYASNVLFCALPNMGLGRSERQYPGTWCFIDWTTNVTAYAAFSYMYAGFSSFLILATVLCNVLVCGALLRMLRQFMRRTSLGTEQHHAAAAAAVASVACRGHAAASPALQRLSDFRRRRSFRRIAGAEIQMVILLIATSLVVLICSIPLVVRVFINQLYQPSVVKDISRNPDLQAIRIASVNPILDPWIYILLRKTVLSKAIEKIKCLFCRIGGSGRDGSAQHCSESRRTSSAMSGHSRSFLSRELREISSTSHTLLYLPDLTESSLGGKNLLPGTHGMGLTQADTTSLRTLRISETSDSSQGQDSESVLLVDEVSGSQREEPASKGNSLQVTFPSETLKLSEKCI
T1 sequence (Q62928 whole entry): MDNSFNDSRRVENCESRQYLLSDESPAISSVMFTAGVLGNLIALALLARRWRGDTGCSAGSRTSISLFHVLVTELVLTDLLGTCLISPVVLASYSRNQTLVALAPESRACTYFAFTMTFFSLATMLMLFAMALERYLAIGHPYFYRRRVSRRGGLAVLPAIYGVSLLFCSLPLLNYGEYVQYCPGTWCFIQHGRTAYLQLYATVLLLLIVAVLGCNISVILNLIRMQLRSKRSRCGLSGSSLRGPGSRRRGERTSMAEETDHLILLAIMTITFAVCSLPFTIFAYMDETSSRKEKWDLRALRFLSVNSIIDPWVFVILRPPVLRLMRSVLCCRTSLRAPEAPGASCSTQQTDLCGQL

`CC(C)(C)c1ccc(CN(Cc2cccc(OCC(=O)O)c2)S(C)(=O)=O)cc1`: the pIC50 – broadly, −log10 of the IC50, conventionally taken in molar units – was 6.10 in [1] and below 5.49 in [3]. Also, the pEC50 (usually −log10 of the EC50, conventionally taken in molar units) in data set [2] was 6.69.
Taken in the same sequence, the figures for `CC(C)(C)c1ccc(CN(Cc2cccc(CCC(=O)O)c2)S(=O)(=O)c2ccccc2)cc1` were 6.56, below 5.49 and 9.70.
Take `CCCCc1ccc(CN(CCCCOCC(=O)O)S(C)(=O)=O)cc1`: the negative-log IC50 (pIC50) in data set [1] is 6.15; in [3], below 5.49. Also, the pEC50 in [2] is 6.39.
Taken in the same sequence, the figures for `CC(C)(C)c1ccc(CN(Cc2cccc(CCC(=O)O)c2)S(=O)(=O)c2nccs2)cc1` were 7.20, below 5.49 and 8.96.
Consider `CC(C)(C)c1ccc(CN(Cc2cccc(CCC(=O)O)c2)S(=O)(=O)c2ccc(Cl)cc2)cc1`, for which the negative logarithm of the IC50 (pIC50) in data set [1] and in data set [3] was below 5.49 throughout.
Turning to `CC(C)(C)c1ccc(CN(Cc2cccc(OCC(=O)O)c2)S(=O)(=O)c2cccnc2)cc1`, the clearance – broadly, the volume of plasma or blood freed of the substance per unit of time – in [4] was 56 mL/min/kg. Besides, the Activity in the data set on Rattus norvegicus [5] was -4.7%; with Rattus norvegicus [6], 26.3%; in the data set with Rattus norvegicus [8], 20.7%; with Rattus norvegicus [9] it was 27.5%; with Rattus norvegicus [10], 4.4%; with Rattus norvegicus [11] it was 53.5%. The values for the Activity in the data set on Rattus norvegicus [12], with Rattus norvegicus [13] and with Rattus norvegicus [14] were 7.5%, 20.6% and 2.5%, respectively. The pIC50 in data set [1] is 7.30; in data set [3] it was below 5.49. Moreover, the Vd in [7] worked out at 0.49 L/kg. Besides, in [15], the half-life (as a rule, how long it takes for the measured level to halve) was 19.8 min. The negative-log EC50 (pEC50) in [2] is 9.52.
Regarding `CCCCCC(=O)c1ccc(CN(CCCCCCC(=O)O)S(C)(=O)=O)cc1`, the figures for the pIC50 in [1] and in data set [3] were 6.20 and below 5.49, respectively. In [2], the negative logarithm of the EC50 (pEC50) is 6.05.
Turning to `CCCCCC(O)c1ccc(CN(CCCCCCC(=O)O)S(C)(=O)=O)cc1` (centres undefined), the pIC50 in [1] was 7.03; in data set [3], below 5.49. The pEC50 in data set [2] is 7.36.
In data set [1], `CCCCCC(O)CCCN(CCCCC(=O)O)S(C)(=O)=O` (centres undefined) gave a pIC50 below 5.49.
`CCCCc1ccc(CN(CCCOc2cccc(C(=O)O)c2)S(C)(=O)=O)cc1`: the pIC50 is 5.50 in data set [1] and below 5.49 in data set [3].
In the case of `CS(=O)(=O)N(CCCCCCC(=O)O)Cc1ccc(-c2ccccc2)cc1`, the results for the pIC50 in data set [1] and in data set [3] were 6.54 and below 5.49, respectively. In data set [2], the pEC50 was 6.34.
The matching figures for `CCCCCC(O)CCCN(CCCCCCC(=O)O)S(C)(=O)=O` (centres undefined): 6.65, 5.60 and 6.87.
Take `CCCCc1ccc(CN(CCCCCCC(=O)O)S(C)(=O)=O)cc1`: the pIC50 in data set [1] was 6.80; in data set [3], below 5.49. In addition, the negative-log EC50 (pEC50) in data set [2] is 7.03.
`CCCCc1ccc(CN(Cc2cccc(CCC(=O)O)c2)S(C)(=O)=O)cc1`: the pIC50 was 6.57 in [1] and below 5.49 in data set [3]. In data set [2], the pEC50 is 7.46.
With `CCCCc1ccc(CN(Cc2ccccc2OCC(=O)O)S(C)(=O)=O)cc1`, the pIC50 in data set [1] and in data set [3] was below 5.49 each time.
Turning to `CC(C)CC(O)CCCN(CCCCCCC(=O)O)S(C)(=O)=O` (centres undefined), the negative-log IC50 (pIC50) in data set [1] is 5.60; in [3], below 5.49.
Consider `CCCCC[C@H](O)/C=C/[C@H]1[C@H](O)CC(=O)[C@@H]1C/C=C\CCCC(=O)O` [DINOPROSTONE], for which the negative-log EC50 (pEC50) in data set [16] was 9.15. For the same compound, the negative-log IC50 (pIC50) in data set [3] is 8.68.
With `CCCCc1ccc(CN(c2ccccc2CCCC(=O)O)S(C)(=O)=O)cc1`, the pIC50 was 6.31 in data set [1] and below 5.49 in data set [3]. Further, in [2], the negative-log EC50 (pEC50) was 6.99.
Regarding `CCCCc1ccc(CN(c2cccc(CCC(=O)O)c2)S(C)(=O)=O)cc1`, the pIC50 in [1] and in data set [3] was below 5.49 in each case.
As for `CC(C)(C)c1ccc(CN(Cc2cccc(CCC(=O)O)c2)S(C)(=O)=O)cc1`, the pIC50 in data set [1] is 6.42; in data set [3], below 5.49. Further, in data set [2], the negative-log EC50 (pEC50) is 7.32.
The compound `CCCCCC(O)CCCN(CCCCCC(=O)O)S(C)(=O)=O` (centres undefined) gave a negative logarithm of the IC50 (pIC50) in data set [1] of 6.04.
With `CCCCC(O)c1ccc(CN(CCCCCCC(=O)O)S(C)(=O)=O)cc1` (centres undefined), the figures for the pIC50 in data set [1] and in data set [3] were 6.30 and below 5.49, respectively. The pEC50 in [2] was 6.37.
Taken in the same sequence, the figures for `CC(C)(C)c1ccc(CN(Cc2cccc(CCC(=O)O)c2)S(=O)(=O)c2ccccn2)cc1` were 7.28, below 5.49 and 8.64.
The matching figures for `CCCCc1ccc(CN(c2ccc(CCCC(=O)O)cc2)S(C)(=O)=O)cc1`: 6.18, below 5.49 and 6.23.
Taken in the same sequence, the figures for `CCCCc1ccc(CN(CCc2ccc(CC(=O)O)cc2)S(C)(=O)=O)cc1` were 6.08, below 5.49 and 6.38.
With `CC(C)(C)c1ccc(CN(CCCCCCC(=O)O)S(C)(=O)=O)cc1`, the pIC50 in data set [1] is 6.23; in data set [3], 5.61.

The record behind these values is ChEMBL document CHEMBL1158403, “Discovery of CP-533536: an EP2 receptor selective prostaglandin E2 (PGE2) agonist that induces local bone formation” (Bioorg Med Chem Lett, 2009).
